TDP2 inh – human TDP2 enzyme inhibitors, primary screen, biochemical, epi absorbance, recombinant enzyme; T5PNP hydrolysis, p-nitrophenol absorbance 415 nm; inhibition, % at 12.8 µM; 370,000 tested, 0.34% active; AID 720702, 2013;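 active = inhibition above the mean of all tested compounds plus 3 SD, set per campaign, cut at about 25% in these data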;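 also: 0% = DMSO with enzyme and 100% = buffer with substrate but no TDP2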
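Test system: human TDP2 enzyme; Input: 120 nM TDP2 per well; Buffer or medium: Mg2+-containing Tris-HCl buffer, pH 7.5; Reagent: 5 mM T5PNP; Dosing: 12.8 µM single point, 1% DMSO; Incubation: reaction 2 h, 37 °C; Detection: p-Nitrophenol epi absorbance; Read-out: % inhibition relative to enzyme-containing and enzyme-free wells; Replicates: single well per compound.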
PP5 inh – PP5 phosphatase inhibitors, primary screen, biochemical, fluorescence | Serine/threonine-protein phosphatase 5 (Homo sapiens), P53041 | purified PP5c, OMFP substrate fluorescence | inhibition, % at 6.7 µM | 320,000 tested, 0.18% active | AID 1987, 2009;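 active = inhibition above the campaign's mean inhibition across all tested compounds plus 3 SD, cut at about 9.5% in these data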;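 also: 0% = DMSO only and 100% = 100 µM cantharidin control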
GSTO1 inh – inhibitors of recombinant GSTO1, primary screen, counter-screen for RBBP9 inhibitor project, biochemical, fluorescence polarization; Glutathione S-transferase omega-1 (Homo sapiens), P78417; activity-based probe fluorescence polarization; inhibition, % at 5.96 µM; 300,000 tested, 1.1% active; AID 1974, 2009;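 active = inhibition above the campaign mean inhibition plus 3 SD, cut at about 35% in these data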;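 also: 0% = GSTO1-1 with DMSO and 100% = wells lacking GSTO1-1 enzyme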
Target sequence (P78417 whole entry, looked up): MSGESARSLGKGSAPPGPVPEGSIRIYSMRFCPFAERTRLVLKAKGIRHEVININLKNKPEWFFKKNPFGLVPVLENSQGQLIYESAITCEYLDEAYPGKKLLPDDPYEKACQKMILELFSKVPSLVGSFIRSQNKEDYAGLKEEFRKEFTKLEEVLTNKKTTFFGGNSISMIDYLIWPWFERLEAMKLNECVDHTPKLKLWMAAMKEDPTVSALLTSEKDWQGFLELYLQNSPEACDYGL
Apaf-1 inh – inhibitors of human Apaf-1 apoptosome, primary screen, biochemical, DEVD-Rh110 fluorescence, uHTS | 330,000 tested, 0.71% active | reconstituted apoptosome caspase-3 activity | inhibition, % at 20 µM | Apoptotic protease-activating factor 1 (Homo sapiens), O14727; active = inhibition of at least 40% at 20 µM;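 also: plate controls were DMSO wells for no effect and DEVD-CHO caspase inhibitor wells for full effect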
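Assay system: Apoptosome proteins | Medium: pH 7.5 Hepes buffer with CHAPS, BSA, DTT | Also added: Cytochrome c and DEVD-Rh110 substrate | Times: 30 min plus 50 min, RT | Detection: Rhodamine 110 fluorescence at Ex 480/Em 540 nm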
PP1 counter – PP1-alpha phosphatase inhibitors, primary screen, counter-screen for PP5 inhibitor project, biochemical, fluorescence, OMFP substrate, single point. Serine/threonine-protein phosphatase PP1-alpha catalytic subunit (Homo sapiens), P62136. purified PP1alpha. inhibition, % at 6.7 µM. 320,000 tested, 0.9% active. AID 2235, 2010;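 active = inhibition above the mean inhibition of all tested compounds plus 3 SD, computed separately for each screening campaign, cut at about 15% in these data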
Target sequence (P62136 whole entry, looked up): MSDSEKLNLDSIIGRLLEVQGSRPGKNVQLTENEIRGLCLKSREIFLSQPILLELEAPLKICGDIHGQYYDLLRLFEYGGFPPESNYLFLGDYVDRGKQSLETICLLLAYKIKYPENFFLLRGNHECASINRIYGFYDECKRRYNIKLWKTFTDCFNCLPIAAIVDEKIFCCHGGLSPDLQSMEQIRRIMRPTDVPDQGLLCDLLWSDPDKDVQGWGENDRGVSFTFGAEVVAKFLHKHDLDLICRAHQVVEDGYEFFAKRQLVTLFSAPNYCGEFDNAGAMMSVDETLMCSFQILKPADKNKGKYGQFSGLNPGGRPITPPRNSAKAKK
TDP2 confirm – human TDP2 enzyme inhibitors, retest, confirmation, biochemical, epi absorbance, recombinant enzyme | shares compounds with TDP2 inh | 1,100 tested, 22% active | absorbance read-out | inhibition, % at 12.8 µM; in the data active = inhibition above about 25%;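 also: 0% = vehicle with enzyme and 100% = no enzyme buffer only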
An asterisk follows results filed as active; x = no result shown. This is a sample that favours compounds with a hit; in the whole collection about 2.1% have one here.

SMILES	TDP2 inh	PP5 inh	GSTO1 inh	Apaf-1 inh	PP1 counter	TDP2 confirm
COCCN1C(=O)[C@H]2C[C@@]13O[C@H](c1ccccn1)N=C3CC1c3ccccc3C[C@@]12C (some centres undefined)	2	x	x	x	x	x
Nc1[nH]c2cc(C(F)(F)F)ccc2c1C(=O)NCc1ccc(F)cc1	0	x	x	x	x	x
Cc1[nH][nH]c(=O)c1C(c1ccc([N+](=O)[O-])cc1)c1c(C)[nH][nH]c1=O	31*	-1	4	-1	-2	12
COc1ccc(-n2nc3c(c2NC(=O)C(C)Cl)CSC3)cc1 (centres undefined)	-16	-2	2	7	-1	x
NC(=O)C1CCCN(C(=O)CCCNC(=O)c2ccc(Cl)cc2)C1 (centres undefined)	30*	0	11	4	-5	7
CCN1CCN(CC#CCOc2ccccc2OC)CC1	29*	-1	3	1	1	8
CCN(C(=O)[C@@H](C)[C@@H](O)c1ccc2ccccc2c1)c1ccccc1	2	x	x	x	x	x
O=C(OC12CCCN(C1)/C(=C/c1cccnc1)C2)c1ccccc1 (centres undefined)	9	x	x	x	x	x
Cc1cccc(NC(=O)Cn2c(=O)n(Cc3ccco3)c(=N)c3c4c(sc32)COC(C)(C)C4)c1	-18	0	0	6	-1	x
CCc1cccc(NC(=O)c2sc3nc4n(c(=O)c3c2C)CCC4)c1	55*	2	11	1	5	9
CCCCOCC1CN(CCCC)S(=O)(=O)c2c(cccc2N2CCCC2)O1 (centres undefined)	5	x	x	x	x	x
C(=NN=C(NN=Cc1cccs1)NN=Cc1cccs1)c1cccs1	54*	x	x	x	x	-1
CCCCCN(C(=O)CCC(=O)OCC(=O)NCc1cccc(OC)c1)c1c(N)n(CCCC)c(=O)[nH]c1=O	75*	2	1	12	-1	-2
C(=N\C(/N=C/c1ccco1)c1ccco1)/c1ccco1	10	1	19	14	0	x
c1csc(-c2ccc3nncn3c2)c1	11	x	x	x	x	x
O=C(/C=C/c1ccco1)NC(=S)Nc1ccc(C(=O)O)cc1	40*	-3	18	9	5	20
Cc1ccc(-n2ncc3c2CC(C)(C)CC3NC(=O)CCn2cncn2)cc1 (centres undefined)	11	x	x	1	x	x
CC(=O)Oc1c(/C=C(\C#N)C(N)=O)[nH]c2ccccc12	32*	x	x	x	x	-1
CCOC(=O)c1c(-c2ccc(Cl)cc2)csc1NC(=O)CNCc1ccco1	32*	2	4	2	0	8
CN(C)C(CNC(=O)c1ccc(NS(=O)(=O)c2ccc(F)cc2)cc1)c1ccco1 (centres undefined)	27*	0	5	1	-7	5
COc1ccc(N(C)C(=O)Nc2ccc3nsnc3c2)cc1	95*	x	x	x	x	7
CN(CCCC(=O)Nc1ccc(OC(F)F)cc1)S(=O)(=O)c1ccc(F)cc1	28*	1	3	14	1	6
O=C(/C=C/c1ccco1)Nc1cccc(C(=O)Nc2ccccc2C(=O)O)c1	28*	2	-146	5	1	12
COc1ccc(C(=O)CSc2nnc(-c3cccnc3)n2-c2ccccc2)cc1	-1	x	x	x	x	x
Cc1ccc([C@@H]2CC=C(C(=O)O)[C@H](c3ccc(Cl)cc3)N2S(=O)(=O)c2ccc(C)cc2)cc1	1	3	-30	21	11	x
SMILES	TDP2 inh	PP5 inh	GSTO1 inh	Apaf-1 inh	PP1 counter	TDP2 confirm
O=C(O)COCC(=O)Nc1cc(C(F)(F)F)cc(C(F)(F)F)c1	26*	-1	6	2	-2	0
COC(=O)c1ccc2nc(-c3ccc(Cl)cc3)c(Cc3ccccc3)n2c1	2	x	x	x	x	x
CCCCCCCCN1[C@@H](CC(=O)OC)c2cc(F)ccc2S1(=O)=O	4	4	6	16	0	x
CCCCNC(=O)C[C@H]1C[C@@]2(C(=O)OC)C(=C[C@H](C(C)(C)C)O[C@@H]2C)N(Cc2ccco2)C1=O	3	x	x	x	x	x
Cc1nn(-c2cccc(Cl)c2)c2nc(C(F)(F)F)[nH]c(=O)c12	5	-1	-3	9	1	x
NS(=O)(=O)c1ccc(-c2ccc(/C=C3\SC(=S)N(C4CCS(=O)(=O)C4)C3=O)o2)cc1 (centres undefined)	29*	6	13	5	4	-1
CC(=O)Nc1ccc2c(c1)OCCO2	-9	2	-3	0	-1	x
C=CCn1c(COc2ccc(Cl)cc2)nnc1SCC(=O)c1ccccc1	0	x	x	x	x	x
C=CCN(CC#CC(=C)C)Cc1ccccc1	4	x	x	x	x	x
CC1CCN(C(=O)Cn2c(SCC(=O)Nc3nccs3)nc3ccccc32)CC1	30*	-1	3	-16	-7	6
O=C(O)CN1C(=O)CSC1=S	27*	x	x	9	x	5
COC(=O)[C@]12C[C@H](CC(=O)NCc3ccccc3)C(=O)N(Cc3ccc(Cl)cc3Cl)C1=C[C@H](C(C)C)O[C@@H]2C1CC1	-10	x	x	x	x	x
CCN(CC)S(=O)(=O)c1ccc2oc(SCC(=O)Nc3cc(C)on3)nc2c1	41*	-1	18	1	1	-5
Cc1ccc(NC(=O)CN2C(=O)NC3(CCc4ccccc43)C2=O)cc1S(=O)(=O)N1CCCCC1 (centres undefined)	90*	1	-5	21	0	-13
CC(C)(C)C1CCC(=NNc2nc3ccccc3[nH]2)CC1 (centres undefined)	-4	0	2	3	-1	x
NS(=O)(=O)c1ccc(NC(=O)/C=C/c2ccco2)cc1	32*	0	2	-4	0	6
CCCC(=O)NC1=C(Cl)C(=O)c2ccccc2C1=O	26*	x	x	x	x	53*
O=C(CCc1ccccc1)N[C@H]1[C@@H](OC(=O)c2ccco2)CCC[C@@]12C(=O)N(Cc1ccccc1)c1ccccc12	-1	x	x	x	x	x
O=C(O)c1ccc2nc(-c3ccco3)c(-c3ccco3)nc2c1	34*	x	x	62*	x	18
CC(C)CCNC(=O)[C@@H](Cc1ccccc1)NC(=O)[C@H]1O[C@@H](n2ccc(=O)[nH]c2=O)[C@H](O)[C@@H]1O	1	x	x	x	x	x
CN(CC(=O)Nc1ccccc1Cl)C(=O)COC(=O)c1ccc([N+](=O)[O-])s1	30*	x	x	12	x	19
COc1cc(C(=O)N2CCC(N3CCCCCC3)CC2)cc(OC)c1OC	1	3	-6	3	0	x
